High-throughput results (PubChem BioAssay)
Shown are actives, neighbours in structure and some others; about 11% of the full set was active somewhere.
D1 mod = allosteric modulators of human D1 dopamine receptor | P21728 | B-score at 10 µM | HEK293 D1, CRE-luciferase, dopamine EC30 potentiation; actives deviate in either direction | actives 5.9% (n = 58,000);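 active = luminescence count or its row- and column-corrected plate score outside the 99.7% band of the plate's sample wells, on either side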
S1P3 ag = S1P3 (human) receptor agonism. actives 0.1% (n = 60,000). Q99500. S1P3 NFAT-BLA reporter cells, FRET ratio; relative to 1 µM S1P, basal subtracted. activation, % at 4.5 µM. AID 373;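 active = activation above the screen-wide mean plus 3 SD, cut at about 4.5% in these data, passing the limit was not always enough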
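Material: Human S1P3 NFAT-BLA reporter CHO cells | Incubation: Overnight plating, 4 h compound 37 °C, 2 h substrate RT | Signal: FRET β-lactamase substrate fluorescence, excitation 405 nm, 460/535 nm emission ratio, background-subtracted | Compound: 4.5 µM final, single dose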
S1P1 ag-PAM = agonists and agonism potentiators of human S1P1 receptor. P21453. S1P1 CRE-bla cells, forskolin, beta-lactamase FRET, potentiator mode; S1P1 agonist co-added at EC20, 2 nM; 100% = saturating reference agonist, 0% = basal. activation, % at 9.5 µM. actives 0.57% (n = 56,000). AID 449;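 active = activation above a cutoff set at the mean activation of all tested compounds plus 3 SD, cut at about 54% in these data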;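 also: forskolin at 4 µM as EC80 and the EC20 agonist is SEW2871; 100% = SEW2871 at its EC100 plus forskolin at EC80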
M1 antagonist = blocks the rat M1 muscarinic receptor response to acetylcholine; P08482; CHO-M1 cells, Fluo-4 calcium, ACh EC80 antagonist mode; hits give low values; B-score at 10 µM; actives 3.4% (n = 64,000); AID 628;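 active = calcium fluorescence response, raw or row-and-column corrected B-score, differing from the plate sample mean either way at a set confidence level, mostly lower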
Target sequence (P08482 whole entry, looked up): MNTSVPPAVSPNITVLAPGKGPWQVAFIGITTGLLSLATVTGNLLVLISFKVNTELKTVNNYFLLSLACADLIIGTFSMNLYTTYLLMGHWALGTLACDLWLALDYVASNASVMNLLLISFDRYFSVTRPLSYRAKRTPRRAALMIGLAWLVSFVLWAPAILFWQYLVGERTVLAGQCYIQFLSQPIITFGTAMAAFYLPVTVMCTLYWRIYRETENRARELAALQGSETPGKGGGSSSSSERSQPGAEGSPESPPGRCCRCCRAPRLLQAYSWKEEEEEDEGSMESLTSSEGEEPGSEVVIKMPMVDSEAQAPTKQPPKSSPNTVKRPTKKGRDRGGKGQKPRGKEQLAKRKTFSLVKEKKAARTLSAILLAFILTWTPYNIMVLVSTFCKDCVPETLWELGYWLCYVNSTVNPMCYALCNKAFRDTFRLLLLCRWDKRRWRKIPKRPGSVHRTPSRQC
M1 ag = activates the M1 muscarinic receptor. CHO-M1 cells, Fluo-4 calcium fluorescence, agonist mode; hits give high values. actives 3% (n = 64,000). AID 626. B-score at 10 µM;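 active = fluorescence rise, raw or as B-score row- and column-corrected plate score, outside the 99.7% band of its plate's samples, either direction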
D1 mod confirm = D1 receptor (human) allosteric modulation, confirmed; HEK293 D1 CRE-luciferase, dopamine EC30 potentiation; hits give high values; shares compounds with D1 mod; luminescence at 10 µM; actives 88% (n = 2,200);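 active = luminescence in either of two replicates above the same-plate mean plus 3 SD of the low-dose dopamine control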
D1 ag no DA = D1 (human) signaling in absence of dopamine; shares compounds with D1 mod; HEK293 D1 CRE-luciferase, luminescence, no dopamine; hits give high values; luminescence at 10 µM; actives 0.8% (n = 1,900); in the data active = luminescence above about 3900
Isoprot counter = isoproterenol response counter-screen activity for D1 modulators | shares compounds with D1 mod | HEK293 D1 CRE-luciferase, isoproterenol EC30 counter-screen | calls only at 10 µM | actives 63% (n = 2,200);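 active = luminescence in either replicate above plate mean of wells with a partly effective reference agonist dose plus 3 SD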;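 also: isoproterenol raises cAMP through native beta-adrenoceptor Gs so signal bypasses D1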
Starred values were filed as active, the others as inactive; i = inactive; / = no result given; + = active, no number.

SMILES	D1 mod	S1P3 ag	S1P1 ag-PAM	M1 antagonist	M1 ag	D1 mod confirm	D1 ag no DA	Isoprot counter
Cc1ccc(-n2nc(-c3ccc(N)cc3)cc2N)cc1	-1.4	-1	17	0.97	-0.72	/	/	/
CCCCCCn1c(NCC)nc2c1c(=O)[nH]c(=O)n2C	5.3*	0	-26	-0.11	0.56	9696*	1604	+
O=C(NC12CC3CC(CC(C3)C1)C2)N1CCC(O)CC1	0.084	2	-4	-0.017	0.43	/	/	/
N#CC1=C(N)S[C@H](C(=O)C23CC4CC(CC(C4)C2)C3)[C@H]1c1ccncc1	12*	-1	-14	-0.095	-0.22	12784*	1676	+
CC1(C(=O)NC2CCCCC2)CCC(=O)N1Cc1cccnc1 (stereo not given)	7.5*	0	-18	-0.021	0.46	4868	1504	i
COc1cc(C(=O)Nc2ccccn2)cc(OC)c1OC	/	-3	-17	-0.9	0.3	/	/	/
CCC1Oc2ccc(C)cc2N(CC(=O)NCCN2C(C)CCCC2C)C1=O (stereo not given)	5*	0	4	-1.8	0.32	4656	1552	i
COC(=O)c1sc(=S)sc1C(=O)OC	3.3*	0	14	0.26	-0.7	8136*	1608	i
CCCCC(=O)Nc1ccc(N2CCN(C(=O)CC)CC2)cc1	-0.14	-1	3	-0.0021	0.99	/	/	/
COc1ccc(NC(=O)C2(N(CC(C)C)C(=O)Cn3nnnc3N)CCCCC2)cc1	-0.031	0	2	0.11	0.53	/	/	/
CCN(CC(=O)NC(=O)NCc1ccco1)Cc1nc2ccccc2c(=O)[nH]1	0.3	0	-6	0.067	0.013	/	/	/
COCCNc1nc(=S)[nH]c2cc(OC)c(OC)cc12	0.062	-1	-38	0.37	1.5	/	/	/
Cc1c(NC(=O)CN2C(=O)c3ccccc3C2=O)c(=O)n(-c2ccccc2)n1C	3.7*	-1	-25	0.29	-1.4	4240	1472	i
COc1ccc(N(CC(=O)Nc2cc(C(=O)O)ccc2C)S(=O)(=O)c2c(C)noc2C)cc1	/	-1	-7	-0.11	0.69	/	/	/
CC(C#N)On1c(SC(C)C#N)nc2ccccc2c1=O (stereo not given)	4.2*	-1	-6	0.37	0.3	11488*	/	i
N#Cc1c(N)nc(SCc2ccccn2)c(C#N)c1-c1cccs1	/	-2	-26	-0.042	-0.04	/	/	/
COc1ccc(NC(=O)CN(c2ccc(C(C)C)cc2)S(=O)(=O)c2c(C)noc2C)cc1OC	3*	-1	27	-0.0066	-0.23	4788	1104	i
COc1nc(/C(N)=N/O)nc(N2CCCCC2)n1	13*	-1	-25	1.1	-0.034	24932*	1416	+
COC(=O)c1ccc(CSc2nc3c(cnn3-c3ccccc3)c(=O)[nH]2)o1	6.5*	-2	-37	0.28	-0.18	12392*	1648	+
COc1ccc(CSc2nnnn2C)cc1F	0.22	0	-12	-0.33	-1.6	/	/	/
CCOC(=O)c1sc(NC(=O)CSc2nnc(C)s2)c(C(=O)OCC)c1C	6.1*	-1	-1	0.024	0.49	25484*	1664	+
Cn1nc(-c2ccc(Cl)cc2)c2cc(C(=O)NCCCN3CCCC3)sc21	-1.4	0	-53	-1.7	-0.6	/	/	/
Cc1ccc(-c2nnc(N3CCCCC3)c3ccccc23)cc1S(=O)(=O)N1CCN(C)CC1	1.2	-1	-2	-0.44	2.1	/	/	/
CC(=O)Nc1ccc(-c2nn[nH]n2)cc1Cl	0.0058	1	-12	-0.029	-0.28	/	/	/
Cn1c(NC(=O)c2ccc(Cl)cc2Cl)cc(=O)n(C)c1=O	4.5*	-1	-18	-0.73	-0.32	8676*	1848	+
COC(=O)c1ccc(CSc2nc3ccccc3c(=O)n2Cc2ccco2)o1	6.5*	-2	60	-0.22	0.00064	9240*	1456	+
